The values below come from ChEMBL document CHEMBL1777749, “4-Aminothiazolyl analogs of GE2270 A: design, synthesis and evaluation of imidazole analogs” (2011).

Format in all cases: functional
The subject of one assay is Enterococcus faecium. In words: Antimicrobial activity against Enterococcus faecium 7130724 by CLSI method.
The next assay has as its system Staphylococcus aureus. In words: Antimicrobial activity against methicillin-resistant Staphylococcus aureus clinical isolate obtained from pharyngeal smear by CLSI method. In short, it runs like this:
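MIC by dilution susceptibility testing per CLSI M07-A8, for bacteria that grow aerobically. Strain: MRSA clinical isolate AKH Vienna A4.018, from a pharyngeal smear. Tested compounds were >95% pure by LCUV, LCMS and ¹H NMR.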

A further assay relates to Enterococcus faecalis. In words: Antimicrobial activity against Enterococcus faecalis ATCC 29212 by CLSI method.
The subject of a further assay is Escherichia coli. In words: Inhibition of protein synthesis in Escherichia coli S30 extract at 2 uM by luciferase assay relative to control.
The subject of a further assay is Streptococcus pyogenes. In words: Antimicrobial activity against Streptococcus pyogenes ATCC BAA-595 by CLSI method.

Converted amounts (≈) assume the structure as drawn. Bounds are passed on as bounds.

The term MIC denotes the smallest concentration in the dilution series that meets the test's criterion for growth inhibition. As a reminder, the inhibition is the share of the control response that was lost under treatment.

On to `CNC(=O)C[C@@H]1NC(=O)c2csc(n2)-c2ccc(-c3nc(C4=N[C@H](C(=O)N5CCC[C@H]5C(N)=O)CO4)cs3)nc2-c2csc(n2)-c2csc(n2)[C@H]([C@@H](O)c2ccccc2)NC(=O)CNC(=O)c2nc(sc2COC)[C@H](C(C)C)NC(=O)c2nc1sc2C`, for which the MIC against Enterococcus faecium turned out to be 0.25 µg/mL (≈ 0.194 µM); against Staphylococcus aureus, 0.25 µg/mL (≈ 0.194 µM); with Enterococcus faecalis, 0.5 µg/mL (≈ 0.387 µM); against Streptococcus pyogenes it was 1 µg/mL (≈ 0.775 µM). Testing at 2 µM in the assay with Escherichia coli gave an inhibition of 61%.
Regarding `CNC(=O)C[C@@H]1NC(=O)c2csc(n2)-c2ccc(-c3nc(-n4cnc(C(=O)O)c4)cs3)nc2-c2csc(n2)-c2csc(n2)[C@H]([C@@H](O)c2ccccc2)NC(=O)CNC(=O)c2nc(sc2COC)[C@H](C(C)C)NC(=O)c2nc1sc2C`, the MIC with Enterococcus faecium was over 32 µg/mL; with Staphylococcus aureus it was 4 µg/mL (≈ 3.36 µM); in the assay on Enterococcus faecalis, 4 µg/mL (≈ 3.36 µM); in the assay on Streptococcus pyogenes it was over 32 µg/mL. In addition, the inhibition at 2 µM with Escherichia coli amounted to 0%.
For `CNC(=O)C[C@@H]1NC(=O)c2csc(n2)-c2ccc(-c3nc(-n4cnc(C(=O)N5CCC[C@H]5C(=O)O)c4)cs3)nc2-c2csc(n2)-c2csc(n2)[C@H]([C@@H](O)c2ccccc2)NC(=O)CNC(=O)c2nc(sc2COC)[C@H](C(C)C)NC(=O)c2nc1sc2C`, the MIC against Enterococcus faecium was over 32 µg/mL; in the assay with Staphylococcus aureus, 8 µg/mL (≈ 6.21 µM); against Enterococcus faecalis, 8 µg/mL (≈ 6.21 µM); with Streptococcus pyogenes it was over 32 µg/mL. The same compound showed an inhibition at 2 µM with Escherichia coli of 53%.
With `CNC(=O)C[C@@H]1NC(=O)c2csc(n2)-c2ccc(-c3nc(-n4cnc(C(=O)NCC(=O)O)c4)cs3)nc2-c2csc(n2)-c2csc(n2)[C@H]([C@@H](O)c2ccccc2)NC(=O)CNC(=O)c2nc(sc2COC)[C@H](C(C)C)NC(=O)c2nc1sc2C`, the MIC is 32 µg/mL (≈ 25.6 µM) with Enterococcus faecium, 4 µg/mL (≈ 3.2 µM) with Staphylococcus aureus, 8 µg/mL (≈ 6.41 µM) in the assay with Enterococcus faecalis and over 32 µg/mL against Streptococcus pyogenes. In the assay on Escherichia coli, this compound registered an inhibition at 2 µM of 64%.
